Measured values of several laboratories.
Each line is one published result; the experiments were not run side by side.
Target: Dual specificity protein kinase CLK4 (CLK4, Homo sapiens, UniProt Q9HAZ1)

SMILES	observed	technique	concentration	remaining binding [%]
O=C(NCC1CCOCC1)c1n[nH]cc1NC(=O)c1c(F)cccc1F	binding	competition with immobilised ligand	1 µM	32
Cc1c(C(=O)O)cc(-c2ccc(C3CCNCC3)cc2)c2ccc(-c3ccc(C(F)(F)F)cc3)cc12	binding	competition with immobilised ligand	1 µM	100
COc1ncc2cc3ccccc3nc2c1C#N	cell-free assay	competition with immobilised ligand	5 µM	86
N[C@H]1CCN(c2nccc(-c3cnn4ncccc34)n2)C1	binding		1 µM	22
Cc1cnc(Nc2ccc(C(=O)N3CCC(N4CCCC4)CC3)cc2)nc1-c1cc2ccccc2s1	binding	competition with immobilised ligand	1 µM	11
CNCc1ccccc1-c1csc([C@@H](C)Nc2nc(C)nc3cc(OC)c(OC)cc23)c1	cell-free assay	competition with immobilised ligand	1 µM	100
CN(c1nccc(-c2cnn3ncccc23)n1)C1CC1	binding		1 µM	70
CC(C)(O)c1cncc(-c2nc3ccc(F)cc3n2C2CC2)c1	cell-free assay	competition with immobilised ligand	1 µM	54
O=C(NCCCN1CCOCC1)c1ccc(Nc2ncc(Cl)c(-c3ccc(Cl)s3)n2)cc1	binding	competition with immobilised ligand	1 µM	1.6
O=C(N1CCS(=O)(=O)CC1)N1C[C@H](c2ccc(OC(F)(F)F)cc2)C[C@H](c2nc(C3CC3)no2)C1	cell-free assay	competition with immobilised ligand	1 µM	100
FC(F)(F)Oc1cccc(-c2cnc3ccc(-c4ccncc4)nn23)c1	cell-free assay	competition with immobilised ligand	5 µM	7.8
Cn1cc(Cl)c2c(Oc3c(F)cc(Nc4cc(Cl)nc(N)n4)cc3F)ccnc21	cell-free assay	competition with immobilised ligand	0.1 µM	100
CN(C)c1nccc(-c2cnn3ncccc23)n1	binding		1 µM	5.9
O=C1NC(c2ccccn2)Sc2ccccc21 (stereo not shown)	cell-free assay	competition with immobilised ligand	1 µM	97
c1cncc(-c2cccc(Nc3nccc(NC4CCCCC4)n3)c2)c1	binding	competition with immobilised ligand	10 µM	1
F[C@@H]1CCN(c2nccc(-c3cnn4ncccc34)n2)C1	binding		1 µM	60
CNC(=O)[C@@H]1CC[C@@H](n2c(-c3ccc4cnccc4c3)nc3ccc(C(=O)NCc4cccc(C(N)=O)c4)cc32)C1	binding	competition with immobilised ligand	1 µM	100
c1cnn2ncc(-c3ccnc(N4CCC45COC5)n3)c2c1	binding		1 µM	6.2
O=C(c1ccc(Nc2ncc(Cl)c(-c3cc4ccccc4s3)n2)cc1)N1CCC(N2CCCC2)CC1	binding	competition with immobilised ligand	1 µM	0
C[C@@H]1CCN(c2nccc(-c3cnn4ncccc34)n2)C1	binding		1 µM	12
CCN1CCN(Cc2ccc(C(=O)Nc3ccc(C)c(Oc4ccc5c(c4)CC(=O)N5)c3)cc2C(F)(F)F)CC1	binding	competition with immobilised ligand	1 µM	94
COc1cnc(Nc2cccc(S(N)(=O)=O)c2)nc1N1CCN(c2ccccc2)CC1	binding	competition with immobilised ligand	1 µM	100
